In PMC8245912 (Acta Pharmaceutica Sinica. B, 2020):
Read-outs that look alike come from different tables or passages of the source. Peptide text beside a SMILES is read from it. * marks the point of attachment. Cbz = O=C(OCc1ccccc1)*

How the values were obtained:
[1] = test system: A549 (lung cancer) cells; experiment: CCK-8 antiproliferative assay, A549; assay type: cell-based; details: Homo sapiens
[2] = test system: HepG2 (liver cancer) cells; experiment: CCK-8 antiproliferative assay, HepG2; assay type: cell-based; details: Homo sapiens, HepG2, read-out: IC50 HepG2
[3] = test system: HCT116 (colon cancer) cells; experiment: CCK-8 antiproliferative assay, HCT116; assay type: cell-based; details: Homo sapiens, HCT-116, read-out: IC50 HCT116
[4] = test system: MCF-7 (breast cancer) cells; experiment: CCK-8 antiproliferative assay, MCF-7; assay type: cell-based; details: Homo sapiens, MCF7, read-out: IC50 MCF-7
[5] = test system: HCT116 (P53‒) cells; experiment: CCK-8 assay, P53-deleted HCT116; assay type: cell-based; details: Homo sapiens, HCT-116, read-out: IC50 HCT116 (P53‒)
[6] = molecular target: MDM2 (Homo sapiens, UniProt Q00987); experiment: Western blotting of MDM2 degradation in A549 cells; assay type: cell-based; details: for MDM2 degradation (result in words): Western blotting, Fig. 2B
[7] = test system: A549 cells; experiment: apoptosis assay, flow cytometry with Annexin V/PI double staining; assay type: cell-based, human; details: for apoptosis: 5.0 μmol/L, 24 h treatment
[8] = test system: A549 xenograft; experiment: in vivo A549 xenograft assay; design: species or system mouse; details: A549 xenograft nude mice, intraperitoneal 20 mg/kg twice-daily, 21 days
Procedure, shortened: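 Female BALB/c nude mice (6–7 weeks, 18–20 g) received 5.0 × 10^6 A549 cells subcutaneously in the flank. At mean tumour volume 100 mm3 they were randomised, 5 per group. Intraperitoneal dosing ran twice daily for 21 days; vehicle was normal saline. Calipers measured tumours every three days: V = A×B²/2, TGI = (1 − Vtreat/Vcontrol) × 100. Analysis used mean ± SEM and one-way ANOVA.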

[9] = molecular target: MDM2‒P53 (Homo sapiens, UniProt Q00987); experiment: fluorescence polarization; assay type: binding; details: for Ki: MDM2‒P53 Ki, FP binding assay, Table 1
[10] = test system: HCT116 (P53+) cells; experiment: CCK-8 assay, P53-wild HCT116; assay type: cell-based; details: Homo sapiens, HCT-116, read-out: IC50 HCT116 (P53+)
[11] = test system: P53; experiment: Western blotting of P53 expression in A549 cells; assay type: cell-based, human
[12] = test system: Caco-2 cells; assay type: in vitro ADME
[13] = A549, 72 h, read-out: IC50 A549

SMILES	IC50 [1, 13] [µM]	IC50 [2] [µM]	IC50 [3] [µM]	IC50 [4] [µM]	Ki [9] [µM]	MDM2 degradation (result in words) [6]	other results
COc1ccc(C2=N[C@@H](c3ccc(Cl)cc3)[C@@H](c3ccc(Cl)cc3)N2C(=O)N2CCNC(=O)C2)c(OC(C)C)c1 [Compound 1, Nutlin-3, reference compound]	7.9 ± 1.3	8.9 ± 1	5 ± 0.9	9.7 ± 1	–	did not induce the degradation of MDM2	IC50 ([1]; A549, read-out: IC50 A549): 9.9 ± 1.3 µM; IC50 [5]: 19 ± 0.91 µM; apoptosis ([7]; A549 cells): 10.94%; tumor growth inhibition (TGI) [8]: 47.8%
CCOc1cc(C(C)(C)C)ccc1C1=N[C@@H](c2ccc(Cl)cc2)[C@@H](c2ccc(Cl)cc2)N1C(=O)N1CCN(C(=O)CCCCCCCC(=O)N2CCN(C(=O)N3C(c4ccc(C(C)(C)C)cc4OCC)=N[C@@H](c4ccc(Cl)cc4)[C@H]3c3ccc(Cl)cc3)CC2)CC1 (relative stereo) [Compound 10b, 1,9-Bis(4-(2-(4-(tert-butyl)-2-ethoxyphenyl)-cis-4,5-bis(4-chlorophenyl)-4,5-dihydro-1H-imidazole-1-carbonyl)piperazin-1-yl) nonane-1,9-dione]	6.3 ± 1.2	3.8	5.7 ± 1.3	6.3 ± 1.1	1.6 ± 0.96	–	–
CCOc1cc(C(C)(C)C)ccc1C1=N[C@@H](c2ccc(Cl)cc2)[C@@H](c2ccc(Cl)cc2)N1C(=O)N1CCN(C(=O)CCCCCC(=O)N2CCN(C(=O)N3C(c4ccc(C(C)(C)C)cc4OCC)=N[C@@H](c4ccc(Cl)cc4)[C@H]3c3ccc(Cl)cc3)CC2)CC1 (relative stereo) [Compound 10a, 1,7-Bis(4-(2-(4-(tert-butyl)-2-ethoxyphenyl)-cis-4,5-bis(4-chlorophenyl)-4,5-dihydro-1H-imidazole-1-carbonyl)piperazin-1-yl) heptane-1,7-dione]	2.1 ± 0.1	1.5 ± 0.05	2.5 ± 1	2.1	0.65 ± 0.17	no degradation	–
CC(C)C[C@@H](C=O)NC(=O)[C@H](CC(C)C)NC(=O)[C@H](CC(C)C)NC(=O)OCc1ccccc1 [MG132, reference compound] (Cbz-Leu-Leu-Leu-aldehyde)	–	–	–	–	–	–	toxic effect on A549 cells (result in words) ([7]; 0.2 μmol/L, incubation for 24 h): no toxic effect
CCOc1cc(C(C)(C)C)ccc1C1=N[C@@H](c2ccc(Cl)cc2)[C@@H](c2ccc(Cl)cc2)N1C(=O)N1CCN(C(=O)COCCOCC(=O)N2CCN(C(=O)N3C(c4ccc(C(C)(C)C)cc4OCC)=N[C@@H](c4ccc(Cl)cc4)[C@H]3c3ccc(Cl)cc3)CC2)CC1 (relative stereo) [Compound 10e, 2,2′-(Ethane-1,2-diylbis(oxy)) bis(1-(4-(2-(4-(tert-butyl)-2-ethoxyphenyl)-cis-4,5-bis(4-chlorophenyl)-4,5-dihydro-1H-imidazole-1-carbonyl)piperazin-1-yl)ethan-1-one)]	6.6 ± 1	4.6 ± 0.8	3.9 ± 0.7	7.4 ± 0.51	1.5 ± 0.82	–	–

The next lines start with results.

IC50 [1, 13] [µM]	IC50 [2] [µM]	IC50 [3] [µM]	IC50 [4] [µM]	Ki [9] [µM]	SMILES	MDM2 degradation (result in words) [6]	other results
1 ± 0.1	3.3 ± 0.31	1.9 ± 0.11	2.9 ± 0.6	–	CCOc1cc(C(C)(C)C)ccc1C1=N[C@@H](c2ccc(Cl)cc2)[C@@H](c2ccc(Cl)cc2)N1C(=O)N1CCN(CC(=O)NCCOCCOCCOCCNC(=O)CN2CCN(C(=O)N3C(c4ccc(C(C)(C)C)cc4OCC)=N[C@@H](c4ccc(Cl)cc4)[C@H]3c3ccc(Cl)cc3)CC2=O)C(=O)C1 (relative stereo) [Compound 11a, N,N′-(((Oxybis(ethane-2,1-diyl))bis(oxy))bis(ethane-2,1-diyl))bis(2-(4-(2-(4-(tert-butyl)-2-ethoxyphenyl)-cis-4,5-bis(4-chlorophenyl)-4,5-dihydro-1H-imidazole-1-carbonyl)-2-oxopiperazin-1-yl)acetamide)]	dose-dependently induced MDM2 protein cleavage	fold more potent MDM2‒P53 competitive binding than positive control 1 ([9]; ratio of Ki vs compound 1): ~1.5 fold; IC50 ([1]; A549, read-out: IC50 A549): 1.4 ± 0.31 µM; IC50 [10]: 1.9 ± 0.67 µM; IC50 [5]: > 50 µM; MDM2 degradation ([6]; 2 μmol/L, 24 h): > 95%; MDM2 degradation rescue by proteasome inhibitor MG132 (result in words) ([6]; Fig. 4F): MG132 blocked the MDM2 degradation; time at which depletion of MDM2 was observed ([6]; time course degradation, Fig. 4D): ≤ 2 h; P53 protein expression (result in words) [11]: increased the P53 protein expression; apoptosis in combination with MG132 ([7]; A549 cells, 5.0 μmol/L compound + MG132 0.2 μmol/L): 15.81%; apoptosis ([7]; A549 cells): 23.49%; cellular permeability (result in words) [12]: low permeability
1.3	1.2 ± 0.2	1.3 ± 0.1	4.7 ± 0.81	0.22 ± 0.07	CCOc1cc(C(C)(C)C)ccc1C1=N[C@@H](c2ccc(Cl)cc2)[C@@H](c2ccc(Cl)cc2)N1C(=O)N1CCN(C(=O)COCCOCCOCC(=O)N2CCN(C(=O)N3C(c4ccc(C(C)(C)C)cc4OCC)=N[C@@H](c4ccc(Cl)cc4)[C@H]3c3ccc(Cl)cc3)CC2)CC1 (relative stereo) [Compound 10f, 2,2′-((Oxybis(ethane-2,1-diyl))bis(oxy))bis(1-(4-(2-(4-(tert-butyl)-2-ethoxyphenyl)-cis-4,5-bis(4-chlorophenyl)-4,5-dihydro-1H-imidazole-1-carbonyl)piperazin-1-yl)ethan-1-one)]	dose-dependently induced MDM2 protein cleavage	P53 protein expression (result in words) [11]: increased the P53 protein expression
6.6 ± 1	7.3 ± 0.52	3.9 ± 1.6	4.9 ± 0.2	1.8 ± 0.94	CCOc1cc(C(C)(C)C)ccc1C1=N[C@@H](c2ccc(Cl)cc2)[C@@H](c2ccc(Cl)cc2)N1C(=O)N1CCN(CC(=O)NCCOCCOCCNC(=O)CN2CCN(C(=O)N3C(c4ccc(C(C)(C)C)cc4OCC)=N[C@@H](c4ccc(Cl)cc4)[C@H]3c3ccc(Cl)cc3)CC2=O)C(=O)C1 (relative stereo) [Compound 11b, N,N′-((Ethane-1,2-diylbis(oxy))bis(ethane-2,1-diyl))bis(2-(4-(2-(4-(tert-butyl)-2-ethoxyphenyl)-cis-4,5-bis(4-chlorophenyl)-4,5-dihydro-1H-imidazole-1-carbonyl)-2-oxopiperazin-1-yl)acetamide)]	–	–
9.3 ± 1.7	12 ± 3.7	7.4 ± 2.1	14 ± 3.7	12 ± 1.9	CCOc1cc(C(C)(C)C)ccc1C1=N[C@@H](c2ccc(Cl)cc2)[C@@H](c2ccc(Cl)cc2)N1C(=O)N1CCN(CC(=O)NCCOCCNC(=O)CN2CCN(C(=O)N3C(c4ccc(C(C)(C)C)cc4OCC)=N[C@@H](c4ccc(Cl)cc4)[C@H]3c3ccc(Cl)cc3)CC2=O)C(=O)C1 (relative stereo) [Compound 11c, N,N′-(Oxybis(ethane-2,1-diyl))bis(2-(4-(2-(4-(tert-butyl)-2-ethoxyphenyl)-cis-4,5-bis(4-chlorophenyl)-4,5-dihydro-1H-imidazole-1-carbonyl)-2-oxopiperazin-1-yl)acetamide)]	–	–
